According to article PMC4651627 (The Journal of organic chemistry, 2015):

How the values were obtained:
[1] = system: MDA-MB-231 breast cancer cells; test: DNA fragmentation analysis; format: cell-based, human
NCI 60-cell line screen = details: cited from earlier work
MDA-MB-231 = format: cell-based, human
[2] = system: small panel of cell lines (five human tumor cell lines, MCF-10A, NIH/3T3); test: MTT cytotoxicity assay, summary over the panel of cell lines; format: cell-based
U937 cells [3] = test: Cell cycle analysis by flow cytometry; format: cell-based, human; details: 90 nM, 48 h
Outline: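 Exponentially growing U937 cells in RPMI-1640 with 10% FBS received test compound in DMSO (final 90 nM) or an equal amount of DMSO. After 48 h at 37 °C in CO2, cells were PBS-washed, fixed overnight in 70% ice-cold ethanol at 4 °C, and RNase-treated (100 µg/ml, 37 °C, 30 min).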

U937 cells [4] = test: Cell apoptosis analysis by flow cytometry; format: cell-based, human; details: 90 nM, 48 h, control cells 13.2%

**Q.** Which “DNA fragmentation (positive control)” value ([1]; 750 nM staurosporine (Figure 5), MDA-MB-231) does the source give for `CN[C@@H]1C[C@H]2O[C@@](C)([C@@H]1OC)n1c3ccccc3c3c4c(c5c6ccccc6n2c5c31)C(=O)NC4` [staurosporine, reference compound] here?
**A.** smaller DNA fragments

**Q.** With `C/C=C(\C)C(=O)O[C@@H]1[C@@H](O)[C@@H]2O[C@H]3[C@H](O[C@@H](CCC)CCCCCCC(=O)CCC(=O)OC[C@@H](O2)[C@H]1OC(=O)/C=C/c1ccccc1)O[C@H](C)[C@H](OC(C)=O)[C@@H]3O` [Ipomoeassin A] as the molecule, how does the “growth inhibition of different cancer cells” value (NCI 60-cell line screen) read?
**A.** strong and selective growth inhibition

**Q.** What does the source list for `C/C=C(\C)C(=O)O[C@@H]1[C@@H](O)[C@@H]2O[C@H]3[C@H](O[C@@H](CCCCC)CCCCCCC(=O)CCC(=O)OC[C@@H](O2)[C@H]1OC(=O)/C=C/c1ccccc1)O[C@H](C)[C@H](OC(C)=O)[C@@H]3O` [Ipomoeassin F]?
**A.** IC90 (MDA-MB-231): 100 nM; difference in toxicity between two cancer cell lines (U937 and MCF7) ([2]; U937 vs MCF7): ~ 8 fold; selectivity between tumor and non-tumor cell lines ([2]; tumor lines vs MCF-10A and NIH/3T3): no selectivity between tumor and non-tumor cell lines was observed; G1 arrest (U937 cells [3]): ~ 25%; reduction of cell population in the G2/M phase (U937 cells [3]): ~ 21%; percentage of apoptotic cells (U937 cells [4]): 33.6%; DNA fragmentation ([1]; 100 nM ipomoeassin F (IC90), MDA-MB-231, 72 h): smaller DNA fragments
